Scp1 inh: Scp-1 phosphatase inhibitors, primary screen, biochemical, colorimetric, uHTS; 0.88% of 340,000 active; Recombinant Scp1, phosphopeptide, malachite green phosphate absorbance; inhibition, % at 20 µM;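 active = inhibition above about 50% at 20 µM, limit read from the data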
Target sequence (Q9GZU7 76-261 limits assumed): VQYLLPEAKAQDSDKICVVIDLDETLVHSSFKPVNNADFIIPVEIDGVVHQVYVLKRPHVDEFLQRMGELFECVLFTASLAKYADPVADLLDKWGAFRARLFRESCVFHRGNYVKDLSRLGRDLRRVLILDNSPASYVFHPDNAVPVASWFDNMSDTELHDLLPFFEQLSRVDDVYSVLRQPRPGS
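System: SCP-1 catalytic domain; Reagent: Phospho 17-mer peptide substrate; Doses: one concentration, 20 µM, with 1.0% DMSO; Incubation: 45 min room-temperature reaction, 5 min colour, 30 min stabiliser; Signal: Phosphate-binding colour reagent, absorbance read at 630 nm.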
LMPTP block: LMPTP phosphatase inhibitors, primary screen, biochemical, fluorescence intensity, uHTS; Low molecular weight phosphotyrosine protein phosphatase (Homo sapiens), P24666; recombinant LMPTP-A, OMFP fluorogenic substrate; inhibition, % at 20 µM; 0.22% of 360,000 active; AID 651560, 2012;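 active = compounds that cut the enzyme signal by at least half of the control window in the single-dose screen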
Target sequence (P24666 whole entry, looked up): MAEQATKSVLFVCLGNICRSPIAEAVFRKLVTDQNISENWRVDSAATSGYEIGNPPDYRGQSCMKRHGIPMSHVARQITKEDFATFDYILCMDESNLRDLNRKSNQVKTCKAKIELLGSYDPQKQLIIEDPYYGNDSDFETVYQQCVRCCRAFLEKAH
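Assay system: LMPTP-A enzyme. Input: 0.625 nM LMPTP-A final. Probe or stimulus: 400 µM OMFP. Compound dosing: single 20 µM dose. Schedule: 50 min dark incubation at room temperature. Detection: fluorescence intensity of OMFP turnover product. Read-out: percent inhibition versus substrate-only and uninhibited controls. Benchmarks: no-enzyme low control, uninhibited high control.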
STEP block: STEP phosphatase inhibitors, primary screen, biochemical, fluorescence intensity, uHTS. Tyrosine-protein phosphatase non-receptor type 5 (Homo sapiens), P54829. recombinant STEP, OMFP fluorogenic substrate. inhibition, % at 20 µM. 0.25% of 360,000 active. AID 588621, 2011;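 active = inhibition at 20 µM, scaled per plate between control wells, above about 37%, limit read from the data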
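Material: STEP (striatal-enriched tyrosine phosphatase) enzyme, cell-free | Medium: 50 mM Bis-Tris pH 6.0 with 2.5 mM DTT and 0.005% Tween 20 | Read-out: Percent inhibition scaled to no-enzyme and uninhibited-enzyme controls, plate-pattern corrected | Signal: Fluorescence read at 480 nm ex / 540 nm em | Times: 20 min reaction, room temperature, in the dark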
SUMO1-SIM PPI: modulators of SUMO1 protein-protein interactions, primary screen, biochemical, uHTS; 0.33% of 360,000 active; Small ubiquitin-related modifier 1 (Homo sapiens), P63165; SUMO1 binding to a labelled peptide, TR-FRET, 1 h; inhibition, % at 20 µM; in the data active = inhibition above about 37%
Target sequence (P63165 whole entry, looked up): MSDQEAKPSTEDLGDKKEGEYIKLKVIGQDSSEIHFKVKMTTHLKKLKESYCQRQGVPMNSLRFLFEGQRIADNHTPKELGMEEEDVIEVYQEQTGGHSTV
NadD inh: inhibitors of S. aureus NadD, primary screen, biochemical, colorimetric, uHTS; 0.78% of 360,000 active; purified NadD enzyme, colorimetric absorbance read-out; AID 602399, 2012; inhibition, % at 20 µM; in the data active = inhibition above about 26%
DNMT1 block: human DNMT1 methyltransferase inhibitors, primary screen, biochemical, molecular beacon, fluorescence, HinP1I cleavage, uHTS; 0.83% of 360,000 active; inhibition (reported as % activation of signal), % at 10 µM; DNA (cytosine-5)-methyltransferase 1 (Homo sapiens), P26358; in the data active = inhibition above about 50%
Beacon interf DR: spectral interference with molecular beacon fluorescence, dose response, artefact control for DNMT1 inhibitor project, biochemical, fluorescent molecular beacon. shares compounds with DNMT1 block. spectral interference counter-screen. IC50, µM. 200 tested, under 10 active. AID 602382, 2012; call rule not given here
DNMT1 inh conf: DNMT1 methyltransferase inhibitor retest, confirmation, biochemical, molecular beacon, fluorescence, single concentration; shares compounds with DNMT1 block; 8% of 2,300 active; DNMT1 molecular beacon HinP1I cleavage; inhibition, % at 10 µM;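 active = average inhibition of at least 30% in the single-concentration confirmation test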
Beacon interf: beacon fluorescence artifact counter-screen. activation (fluorescence interference), % at 10 µM. DNMT1 molecular beacon spectral interference counterscreen, fluorescence 485/520. AID 602387. 1% of 2,300 active. shares compounds with DNMT1 block;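 active = activation of at least 30% at 10 µM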;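 also: DNMT1 catalytic domain with a HinP1I cleavage step and a FAM/dabcyl DNA beacon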
A number is an active result; 0 = inactive; - = no result shown. Only some compounds are listed: those with a hit (about 2.4% of all), similar ones and a draw of the others.

SMILES | Scp1 inh | LMPTP block | STEP block | SUMO1-SIM PPI | NadD inh | DNMT1 block | DNMT1 inh conf | Beacon interf | others
O=C(O)C1C2C=CC(C2)C1C(=O)NCc1cccnc1 (stereo unspecified) | 0 | 0 | 0 | 0 | 0 | 0 | - | -
CN(C)C(=O)Oc1ccc[n+](C)c1 | 0 | 0 | 0 | 0 | 0 | 60.3 | 0 | 0
CCOC(=O)N1CCN(Cc2nc(CC3CC3)no2)CC1 | 0 | 0 | 0 | 0 | 0 | 82 | 0 | 0
CC1(OC(=O)CCc2ccccc2)C(=O)C=C2C=C3CCCN3C=C2C1=O (stereo unspecified) | 0 | 0 | 0 | 0 | 0 | 76.7 | 0 | 0
Nc1nc(N)nc(-c2ccc(Cl)c(Cl)c2)n1 | 0 | 0 | 0 | 0 | 0 | 0 | - | -
O=C(O)c1cccc(NC(=S)N/N=C/c2ccccn2)c1 | 0 | 0 | 0 | 0 | 0 | 0 | - | -
CCCCCOC(=O)Cn1c(=O)oc2ccc(C)cc21 | 0 | 0 | 0 | 0 | 0 | 72.5 | 0 | 0
O=C(Nc1ccccc1)c1cc([N+](=O)[O-])ccc1NC1CCCCC1 | 0 | 0 | 0 | 0 | 0 | 0 | - | -
NC(=O)CC(NC(=O)Cc1cccc2ccccc12)c1ccc(NCCOc2ccccc2)c([N+](=O)[O-])c1 (stereo unspecified) | 0 | 0 | 0 | 0 | 0 | 51.1 | 0 | 0
C/C(=N\NC(=O)c1cc(O)cc(O)c1)c1ccc(NC(=O)Cc2ccccc2)cc1 | 87 | 69 | 98 | 78 | 0 | 85 | 51 | 0 | Beacon interf DR=0
COc1ccc(S(=O)(=O)N2CCN(C(=O)C3COc4ccccc4O3)CC2)cc1 (stereo unspecified) | 64 | 56 | 0 | 0 | 0 | 95 | 54 | 0 | Beacon interf DR=0
COc1ccccc1C(=O)COC(=O)c1cc(=O)[nH]c2ccccc12 | 0 | 0 | 0 | 0 | 0 | 0 | - | -
O=C(Cc1ccccc1)NCCN1CCCC1 | 0 | 0 | 0 | 0 | 0 | 0 | - | -
COC(=O)N/N=C/c1cc(C)n(-c2ccccc2)c1C | 0 | 0 | 0 | 0 | 0 | 0 | - | -
CCCS(=O)(=O)NC(=O)C1(C)CCN(C(=O)c2ccc(F)cc2Cl)C1 (stereo unspecified) | - | 0 | 0 | 0 | 0 | 0 | - | -
c1ccc(C2=NCCCO2)cc1 | - | 0 | 0 | 0 | 0 | 0 | - | -
Cc1cccc(NC(=O)c2nc[nH]c2C(=O)N[C@@H](CC(C)C)C(=O)OC(C)(C)C)c1 | 0 | 0 | 0 | 0 | 0 | 0 | - | -
CCCCCCCCC(=O)c1c(OC)oc(C=O)cc1=O | - | 0 | 0 | 0 | 0 | 98 | 38 | 0 | Beacon interf DR=0
CCCCC1=CC2=C(c3ccco3)C(=O)C(C)(OC(=O)c3ccc(OC)cc3)C(=O)C2=CN1Cc1ccco1 (stereo unspecified) | 0 | 0 | 0 | 0 | 36.6 | 55.9 | 0 | 0
Cc1ccccc1CC(=O)NCCN1CCCCC1 | 0 | 0 | 0 | 0 | 0 | 79.6 | 0 | 0
CCOc1ccc2nc(NC(=O)CN3CCN(C)CC3)sc2c1 | 0 | 0 | 0 | 0 | 0 | 72.5 | 0 | 0
COc1ccc(S(=O)(=O)NCc2cccnc2)cc1OC | 0 | 0 | 0 | 0 | 0 | 56.2 | 0 | 0
Cc1cc(SCc2ccc([N+](=O)[O-])cc2)nc(=O)[nH]1 | 0 | 0 | 0 | 0 | 0 | 51.6 | 0 | 0
CN(Cc1nc(-c2ccncc2)no1)S(=O)(=O)c1ccccc1 | 0 | 0 | 0 | 0 | 0 | 0 | - | -
COc1ccc(/C=c2\sc3nc(-c4ccccc4OC)nn3c2=O)c(OC)c1 | 0 | 0 | 0 | 0 | 0 | 70.9 | 0 | 0
SMILES | Scp1 inh | LMPTP block | STEP block | SUMO1-SIM PPI | NadD inh | DNMT1 block | DNMT1 inh conf | Beacon interf | others
CC(=O)N(CCCN(C)C)CCC(C)CCC=C(C)C (stereo unspecified) | 0 | 0 | 0 | 0 | 0 | 0 | - | -
O=C(Nc1ccc(N2CCOCC2)c(S(=O)(=O)Nc2ccccc2Cl)c1)c1ccccc1 | 0 | 0 | 0 | 0 | 0 | 0 | - | -
CCN(CC)C(=O)CSc1ncnc2sccc12 | 0 | 0 | 0 | 0 | 0 | 0 | - | -
COc1ccc2nc3n(c(=O)c2c1)-c1cc2ccccc2cc1C(=O)NC3Cc1ccc(O)cc1 (stereo unspecified) | - | 0 | 0 | 0 | 0 | 0 | - | -
COC(=O)c1ccc(C)c(NC(=O)CCCN2C(=O)CN(C)C2=O)c1 | 0 | 0 | 0 | 0 | 0 | 0 | - | -
CN1CCS/C1=C\C=C1/SC(=S)N(CC(=O)O)C1=O | 0 | 0 | 0 | 0 | 0 | 62.9 | 57.2 | 59.9
O=C(Nc1cccc([N+](=O)[O-])c1)C1CC(=O)N(Cc2ccccc2)C1 (stereo unspecified) | 0 | 0 | 0 | 0 | 0 | 0 | - | -
COc1ccc(/C=C/C(=O)NC(=S)Nc2cc3oc4ccccc4c3cc2OC)cc1 | 0 | 0 | 0 | 0 | 0 | 57.1 | 0 | 0
COCCNC(=O)c1ccc(-c2cn[nH]c2)c2ccoc12 | - | 0 | 0 | 0 | 0 | 68 | 0 | 0
Cc1c(Cl)cnc(NC(=O)COC(=O)c2ccc([N+](=O)[O-])s2)c1Cl | 0 | 0 | 0 | 0 | 0 | 63.3 | 0 | 0
O=[N+]([O-])c1cc(CN2CCN(c3cccc(C(F)(F)F)c3)CC2)c2cccnc2c1O | 0 | - | - | - | - | - | - | -
O=C(O)C1CC2C3CC(C(=O)O)C(C3)C2C1 (stereo unspecified) | 0 | 0 | 0 | 0 | 0 | 74.9 | 0 | 0
CN(C)CCNC(=O)C(=O)NCC1OCCN1S(=O)(=O)c1ccc2c(c1)OCCO2 (stereo unspecified) | 0 | 0 | 0 | 0 | 0 | 0 | - | -
O=c1ccc(-c2ccc([N+](=O)[O-])cc2)nn1-c1ccccc1 | 0 | 0 | 0 | 0 | 0 | 0 | - | -
CCC(=O)n1nc(-c2ccc(Cl)cc2)nc1N | 0 | 0 | 0 | 0 | 0 | 0 | - | -
O=C(CCl)Nc1nc(-c2ccco2)c(-c2ccco2)s1 | 0 | 0 | 0 | 0 | 0 | 0 | - | -
COc1cc(-c2ccc3oc(-c4ccsc4)cc(=O)c3c2)cc(OC)c1OC | 0 | 0 | 0 | 0 | 0 | 0 | - | -

Compound activity as filed in PubChem BioAssay.
